The term IC50 denotes the concentration needed to halve the response being measured.

We go through 26 compounds from ChEMBL document CHEMBL2176950, “A frozen analogue approach to aminopyridinylimidazoles leading to novel and promising p38 MAP kinase inhibitors” (J Med Chem, 2012).

SMILES strings stand for the structures. The source made the active and inactive calls. The rule behind the calls is not given here.

The target in assay [1] is T1, Mitogen-activated protein kinase 14 (Homo sapiens, UniProt Q16539). Kind of assay: Ratio of SB203580 IC50 to compound IC50 for inhibition of p38alpha MAPK. In a few lines:
(§1)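 p38 MAPK activity assay run by a previously published protocol. IC50 given as mean with SEM from three experiments. The activity coefficient is the IC50 of the SB203580 reference divided by the IC50 of the test compound.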

For assay [2], the target named is T1, Mitogen-activated protein kinase 14. Kind of assay: Inhibition of p38alpha MAPK. In outline: as §1
The target in assay [3] is Mitogen-activated protein kinase 11 (Homo sapiens) (UniProt Q15759). The experiment in a line: Inhibition of MAPK11 assessed as residual activity at 1000 nM.
Assay [4] has as its target TRAF2 and NCK-interacting protein kinase (Homo sapiens) (UniProt Q9UKE5). The experiment in a line: Inhibition of KIAA0551 assessed as residual activity at 1000 nM.
In assay [5] the target is T2, Serine/threonine-protein kinase 36 (Homo sapiens) (UniProt Q9NRP7).
T2 sequence (whole entry): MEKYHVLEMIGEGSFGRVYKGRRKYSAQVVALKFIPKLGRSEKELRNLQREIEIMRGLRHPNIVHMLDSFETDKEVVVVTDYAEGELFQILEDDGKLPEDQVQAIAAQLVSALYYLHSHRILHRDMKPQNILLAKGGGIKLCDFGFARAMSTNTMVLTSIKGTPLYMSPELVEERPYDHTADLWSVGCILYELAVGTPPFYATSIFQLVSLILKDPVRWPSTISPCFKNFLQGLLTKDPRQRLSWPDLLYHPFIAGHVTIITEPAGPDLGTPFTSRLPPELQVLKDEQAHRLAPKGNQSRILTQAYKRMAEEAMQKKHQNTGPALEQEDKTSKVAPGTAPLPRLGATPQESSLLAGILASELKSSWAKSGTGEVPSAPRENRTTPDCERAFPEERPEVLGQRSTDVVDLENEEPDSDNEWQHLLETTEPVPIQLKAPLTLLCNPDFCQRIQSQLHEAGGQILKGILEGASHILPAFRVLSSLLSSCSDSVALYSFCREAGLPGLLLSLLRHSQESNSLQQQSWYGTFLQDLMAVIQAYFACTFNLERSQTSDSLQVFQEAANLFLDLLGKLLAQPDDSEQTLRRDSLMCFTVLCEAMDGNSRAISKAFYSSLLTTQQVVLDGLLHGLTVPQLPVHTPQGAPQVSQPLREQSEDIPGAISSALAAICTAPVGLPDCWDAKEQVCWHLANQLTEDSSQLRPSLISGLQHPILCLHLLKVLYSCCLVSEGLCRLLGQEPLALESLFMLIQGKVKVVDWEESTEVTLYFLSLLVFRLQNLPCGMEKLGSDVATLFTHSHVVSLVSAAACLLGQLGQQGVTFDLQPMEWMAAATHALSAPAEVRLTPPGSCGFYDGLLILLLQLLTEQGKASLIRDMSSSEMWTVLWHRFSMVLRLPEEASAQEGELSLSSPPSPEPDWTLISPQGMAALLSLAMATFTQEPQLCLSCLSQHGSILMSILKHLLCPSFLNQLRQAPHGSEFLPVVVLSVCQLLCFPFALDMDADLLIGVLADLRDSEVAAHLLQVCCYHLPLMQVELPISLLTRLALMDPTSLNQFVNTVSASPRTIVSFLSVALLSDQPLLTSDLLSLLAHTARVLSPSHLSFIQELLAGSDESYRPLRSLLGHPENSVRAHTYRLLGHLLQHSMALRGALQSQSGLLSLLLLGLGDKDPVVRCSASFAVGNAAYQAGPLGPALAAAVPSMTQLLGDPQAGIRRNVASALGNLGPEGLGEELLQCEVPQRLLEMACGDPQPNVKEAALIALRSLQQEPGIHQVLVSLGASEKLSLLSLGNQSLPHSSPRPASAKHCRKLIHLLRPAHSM
Kind of assay: Inhibition of STK36 assessed as residual activity at 1000 nM.

The target in assay [6] is Proto-oncogene tyrosine-protein kinase Src (Homo sapiens) (UniProt P12931). The experiment in a line: Inhibition of SRC assessed as residual activity at 1000 nM.
Assay [7] has as its target Receptor-interacting serine/threonine-protein kinase 2 (Homo sapiens) (UniProt O43353). Kind of assay: Inhibition of RIPK2 assessed as residual activity at 1000 nM.
Assay [8] addresses T1, Mitogen-activated protein kinase 14. The experiment in a line: Inhibition of MAPK14 assessed as residual activity at 1000 nM.
Assay [9] concerns the target T3, Cyclin-G-associated kinase (Homo sapiens) (UniProt O14976).
T3 sequence (whole entry): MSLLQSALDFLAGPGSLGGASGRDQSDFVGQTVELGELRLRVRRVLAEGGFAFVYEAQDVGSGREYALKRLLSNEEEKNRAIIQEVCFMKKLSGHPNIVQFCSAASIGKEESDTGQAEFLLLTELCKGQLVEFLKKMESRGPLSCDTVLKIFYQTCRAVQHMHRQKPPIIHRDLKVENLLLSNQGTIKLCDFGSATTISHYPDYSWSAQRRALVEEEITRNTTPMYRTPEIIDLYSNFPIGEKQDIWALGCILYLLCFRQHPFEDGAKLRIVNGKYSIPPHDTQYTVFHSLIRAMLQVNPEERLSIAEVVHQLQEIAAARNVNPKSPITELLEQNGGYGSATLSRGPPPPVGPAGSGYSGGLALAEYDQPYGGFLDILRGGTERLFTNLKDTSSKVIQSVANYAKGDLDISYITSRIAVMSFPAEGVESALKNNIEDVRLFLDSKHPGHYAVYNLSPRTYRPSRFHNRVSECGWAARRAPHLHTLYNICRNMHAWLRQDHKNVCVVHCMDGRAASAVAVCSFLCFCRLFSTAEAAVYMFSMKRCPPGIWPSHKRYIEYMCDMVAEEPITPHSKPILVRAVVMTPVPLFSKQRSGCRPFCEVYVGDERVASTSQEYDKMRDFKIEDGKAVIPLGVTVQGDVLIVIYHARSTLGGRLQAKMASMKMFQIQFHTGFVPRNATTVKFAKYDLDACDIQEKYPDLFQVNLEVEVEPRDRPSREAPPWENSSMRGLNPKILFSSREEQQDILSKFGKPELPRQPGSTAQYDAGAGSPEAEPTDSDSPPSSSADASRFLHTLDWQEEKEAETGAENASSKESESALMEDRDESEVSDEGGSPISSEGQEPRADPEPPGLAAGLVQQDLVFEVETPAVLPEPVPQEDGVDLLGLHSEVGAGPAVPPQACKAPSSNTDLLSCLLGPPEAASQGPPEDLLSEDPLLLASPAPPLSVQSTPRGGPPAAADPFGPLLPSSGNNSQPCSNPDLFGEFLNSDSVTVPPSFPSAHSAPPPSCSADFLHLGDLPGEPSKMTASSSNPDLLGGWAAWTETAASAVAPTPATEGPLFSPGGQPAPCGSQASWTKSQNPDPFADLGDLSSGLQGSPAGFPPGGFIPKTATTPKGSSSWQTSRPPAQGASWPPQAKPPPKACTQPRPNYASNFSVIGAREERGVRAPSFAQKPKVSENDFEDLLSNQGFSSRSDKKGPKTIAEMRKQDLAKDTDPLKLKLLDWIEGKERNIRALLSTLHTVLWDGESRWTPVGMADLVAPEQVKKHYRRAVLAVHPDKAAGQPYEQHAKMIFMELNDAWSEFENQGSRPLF
Kind of assay: Inhibition of GAK assessed as residual activity at 1000 nM.

Assay [10] concerns the target Protein-tyrosine kinase 6 (Homo sapiens) (UniProt Q13882). The experiment in a line: Inhibition of PTK6 assessed as residual activity at 1000 nM.
The target in assay [11] is Mitogen-activated protein kinase 9 (Homo sapiens) (UniProt P45984). Kind of assay: Inhibition of JNK2 assessed as residual activity at 1000 nM.
The target of assay [12] is Mitogen-activated protein kinase 10 (Homo sapiens) (UniProt P53779). Kind of assay: Inhibition of JNK3 assessed as residual activity at 1000 nM.
Assay [13] concerns the target Mitogen-activated protein kinase 8 (Homo sapiens) (UniProt P45983). The experiment in a line: Inhibition of JNK1 assessed as residual activity at 1000 nM.
The target of assay [14] is Tyrosine-protein kinase FRK (Homo sapiens) (UniProt P42685). The experiment in a line: Inhibition of FRK assessed as residual activity at 1000 nM.
For assay [15], the target named is T4, Mitogen-activated protein kinase 12 (Homo sapiens) (UniProt P53778).
T4 sequence (whole entry): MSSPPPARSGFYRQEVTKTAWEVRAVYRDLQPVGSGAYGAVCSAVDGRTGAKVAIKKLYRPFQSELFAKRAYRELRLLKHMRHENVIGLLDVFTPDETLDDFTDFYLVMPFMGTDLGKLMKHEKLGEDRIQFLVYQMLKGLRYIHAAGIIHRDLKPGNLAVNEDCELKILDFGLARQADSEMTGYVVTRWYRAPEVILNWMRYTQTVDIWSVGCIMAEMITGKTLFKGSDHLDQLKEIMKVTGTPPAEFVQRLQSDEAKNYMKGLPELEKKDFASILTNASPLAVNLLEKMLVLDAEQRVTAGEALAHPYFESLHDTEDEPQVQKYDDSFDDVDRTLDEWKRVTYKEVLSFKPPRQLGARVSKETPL
The conditions noted are these: 1000 nM.

T1 sequence (Q16539 whole entry): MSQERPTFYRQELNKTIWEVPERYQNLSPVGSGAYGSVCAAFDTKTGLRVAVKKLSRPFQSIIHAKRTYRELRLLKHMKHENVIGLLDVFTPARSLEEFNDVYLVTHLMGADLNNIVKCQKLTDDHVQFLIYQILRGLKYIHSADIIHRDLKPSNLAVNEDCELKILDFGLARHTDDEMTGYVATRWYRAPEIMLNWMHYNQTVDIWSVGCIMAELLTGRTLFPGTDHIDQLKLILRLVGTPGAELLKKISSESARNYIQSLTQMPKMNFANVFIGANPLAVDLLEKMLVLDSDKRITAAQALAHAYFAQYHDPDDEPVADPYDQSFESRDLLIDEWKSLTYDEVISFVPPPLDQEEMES
Sequence of Mitogen-activated protein kinase 11 (Homo sapiens) (Q15759 whole entry): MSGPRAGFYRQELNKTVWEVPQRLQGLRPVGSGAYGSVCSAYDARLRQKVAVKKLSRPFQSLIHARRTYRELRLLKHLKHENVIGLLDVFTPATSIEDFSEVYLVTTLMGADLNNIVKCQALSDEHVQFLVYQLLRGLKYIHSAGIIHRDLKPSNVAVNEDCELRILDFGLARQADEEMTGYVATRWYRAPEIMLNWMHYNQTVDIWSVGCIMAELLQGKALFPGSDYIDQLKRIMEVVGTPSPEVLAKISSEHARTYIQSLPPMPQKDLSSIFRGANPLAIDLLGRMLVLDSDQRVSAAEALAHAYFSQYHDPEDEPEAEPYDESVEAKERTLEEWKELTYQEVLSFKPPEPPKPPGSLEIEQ
Sequence of TRAF2 and NCK-interacting protein kinase (Homo sapiens) (Q9UKE5 whole entry, looked up): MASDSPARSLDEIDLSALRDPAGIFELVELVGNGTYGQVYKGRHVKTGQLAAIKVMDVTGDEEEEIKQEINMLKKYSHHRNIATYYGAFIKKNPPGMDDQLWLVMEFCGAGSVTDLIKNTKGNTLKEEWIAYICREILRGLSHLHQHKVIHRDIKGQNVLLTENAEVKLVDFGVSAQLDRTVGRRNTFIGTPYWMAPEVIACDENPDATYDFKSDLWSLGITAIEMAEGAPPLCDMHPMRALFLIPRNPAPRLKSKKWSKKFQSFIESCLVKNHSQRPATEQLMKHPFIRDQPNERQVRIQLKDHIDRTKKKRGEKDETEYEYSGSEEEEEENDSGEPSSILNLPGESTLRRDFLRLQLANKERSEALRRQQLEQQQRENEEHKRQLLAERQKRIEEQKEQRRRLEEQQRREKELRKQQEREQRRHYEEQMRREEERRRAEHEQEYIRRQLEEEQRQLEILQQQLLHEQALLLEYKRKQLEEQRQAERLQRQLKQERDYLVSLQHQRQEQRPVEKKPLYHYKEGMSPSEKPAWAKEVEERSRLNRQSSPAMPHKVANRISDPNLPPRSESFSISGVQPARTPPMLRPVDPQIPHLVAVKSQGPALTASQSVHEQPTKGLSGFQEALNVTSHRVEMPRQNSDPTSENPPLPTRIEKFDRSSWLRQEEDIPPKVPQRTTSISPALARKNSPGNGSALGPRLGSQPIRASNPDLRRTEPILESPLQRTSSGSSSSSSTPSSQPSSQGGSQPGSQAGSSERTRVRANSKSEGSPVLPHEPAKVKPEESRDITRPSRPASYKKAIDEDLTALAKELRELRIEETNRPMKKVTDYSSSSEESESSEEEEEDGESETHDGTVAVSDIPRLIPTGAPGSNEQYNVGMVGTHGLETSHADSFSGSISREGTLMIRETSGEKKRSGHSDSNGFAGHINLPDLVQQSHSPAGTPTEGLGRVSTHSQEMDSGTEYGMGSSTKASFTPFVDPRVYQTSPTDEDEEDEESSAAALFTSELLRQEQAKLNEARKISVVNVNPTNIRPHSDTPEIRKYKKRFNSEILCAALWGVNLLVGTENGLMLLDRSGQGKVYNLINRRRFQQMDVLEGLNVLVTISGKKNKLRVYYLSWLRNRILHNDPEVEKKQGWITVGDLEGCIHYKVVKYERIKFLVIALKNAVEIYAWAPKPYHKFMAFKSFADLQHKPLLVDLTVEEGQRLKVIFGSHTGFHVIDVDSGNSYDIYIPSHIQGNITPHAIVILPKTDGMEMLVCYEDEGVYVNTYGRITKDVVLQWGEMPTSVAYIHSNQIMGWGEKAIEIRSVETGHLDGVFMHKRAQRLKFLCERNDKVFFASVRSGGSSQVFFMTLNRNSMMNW
Sequence of Receptor-interacting serine/threonine-protein kinase 2 (Homo sapiens) (O43353 whole entry): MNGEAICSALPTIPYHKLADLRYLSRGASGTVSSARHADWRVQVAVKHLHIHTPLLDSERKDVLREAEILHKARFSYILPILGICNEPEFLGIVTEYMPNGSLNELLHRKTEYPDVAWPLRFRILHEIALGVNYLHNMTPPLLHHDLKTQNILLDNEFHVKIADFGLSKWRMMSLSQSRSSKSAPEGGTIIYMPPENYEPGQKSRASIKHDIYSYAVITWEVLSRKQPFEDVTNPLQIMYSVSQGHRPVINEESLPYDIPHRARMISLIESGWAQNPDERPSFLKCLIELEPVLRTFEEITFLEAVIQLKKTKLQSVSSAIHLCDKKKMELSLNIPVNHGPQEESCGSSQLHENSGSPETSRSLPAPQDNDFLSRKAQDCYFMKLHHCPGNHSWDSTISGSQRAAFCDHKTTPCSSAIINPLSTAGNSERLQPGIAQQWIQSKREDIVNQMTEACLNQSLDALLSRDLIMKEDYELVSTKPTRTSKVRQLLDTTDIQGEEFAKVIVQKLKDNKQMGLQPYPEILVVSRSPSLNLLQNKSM
Sequence of Tyrosine-protein kinase FRK (Homo sapiens) (P42685 whole entry): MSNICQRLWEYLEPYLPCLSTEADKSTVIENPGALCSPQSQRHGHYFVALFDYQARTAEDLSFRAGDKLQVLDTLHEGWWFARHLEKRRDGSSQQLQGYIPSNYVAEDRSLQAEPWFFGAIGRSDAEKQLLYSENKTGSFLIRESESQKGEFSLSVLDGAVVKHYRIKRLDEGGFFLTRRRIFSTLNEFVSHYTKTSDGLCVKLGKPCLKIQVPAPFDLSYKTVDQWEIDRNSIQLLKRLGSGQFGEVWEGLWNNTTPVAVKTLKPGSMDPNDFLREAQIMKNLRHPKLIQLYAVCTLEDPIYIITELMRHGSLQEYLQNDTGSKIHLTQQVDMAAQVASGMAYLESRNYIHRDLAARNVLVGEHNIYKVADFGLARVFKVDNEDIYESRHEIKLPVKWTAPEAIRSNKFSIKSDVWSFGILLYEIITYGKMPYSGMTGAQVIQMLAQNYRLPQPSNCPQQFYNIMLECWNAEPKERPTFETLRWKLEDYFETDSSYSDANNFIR
Sequence of Proto-oncogene tyrosine-protein kinase Src (Homo sapiens) (P12931 2-536 limits assumed): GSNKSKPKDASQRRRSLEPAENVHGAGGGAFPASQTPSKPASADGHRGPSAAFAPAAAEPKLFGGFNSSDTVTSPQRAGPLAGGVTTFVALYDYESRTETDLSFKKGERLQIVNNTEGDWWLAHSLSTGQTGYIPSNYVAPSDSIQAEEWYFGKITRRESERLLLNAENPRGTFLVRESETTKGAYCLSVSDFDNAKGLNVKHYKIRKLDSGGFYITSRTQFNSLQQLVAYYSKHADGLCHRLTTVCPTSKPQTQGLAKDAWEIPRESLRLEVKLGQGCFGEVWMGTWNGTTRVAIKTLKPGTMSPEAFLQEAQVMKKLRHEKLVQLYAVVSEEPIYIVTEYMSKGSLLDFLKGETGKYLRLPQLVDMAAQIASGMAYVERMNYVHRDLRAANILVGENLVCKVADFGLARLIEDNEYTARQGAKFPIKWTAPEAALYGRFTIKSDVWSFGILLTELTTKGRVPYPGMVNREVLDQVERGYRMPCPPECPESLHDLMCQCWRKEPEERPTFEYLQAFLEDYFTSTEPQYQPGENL
Sequence of Mitogen-activated protein kinase 10 (Homo sapiens) (P53779 whole entry): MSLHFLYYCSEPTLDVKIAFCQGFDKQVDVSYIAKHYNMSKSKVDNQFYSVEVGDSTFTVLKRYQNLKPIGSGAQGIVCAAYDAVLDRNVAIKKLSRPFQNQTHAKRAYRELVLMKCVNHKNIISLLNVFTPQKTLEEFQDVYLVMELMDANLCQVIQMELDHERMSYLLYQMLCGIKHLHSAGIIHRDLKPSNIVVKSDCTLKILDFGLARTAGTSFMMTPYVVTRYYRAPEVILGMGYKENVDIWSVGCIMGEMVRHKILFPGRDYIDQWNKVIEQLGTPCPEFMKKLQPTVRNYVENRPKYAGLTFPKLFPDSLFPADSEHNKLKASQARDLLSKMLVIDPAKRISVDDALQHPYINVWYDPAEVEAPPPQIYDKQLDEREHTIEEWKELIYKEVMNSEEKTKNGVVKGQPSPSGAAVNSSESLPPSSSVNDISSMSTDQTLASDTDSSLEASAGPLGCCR
Sequence of Mitogen-activated protein kinase 9 (Homo sapiens) (P45984 whole entry, looked up): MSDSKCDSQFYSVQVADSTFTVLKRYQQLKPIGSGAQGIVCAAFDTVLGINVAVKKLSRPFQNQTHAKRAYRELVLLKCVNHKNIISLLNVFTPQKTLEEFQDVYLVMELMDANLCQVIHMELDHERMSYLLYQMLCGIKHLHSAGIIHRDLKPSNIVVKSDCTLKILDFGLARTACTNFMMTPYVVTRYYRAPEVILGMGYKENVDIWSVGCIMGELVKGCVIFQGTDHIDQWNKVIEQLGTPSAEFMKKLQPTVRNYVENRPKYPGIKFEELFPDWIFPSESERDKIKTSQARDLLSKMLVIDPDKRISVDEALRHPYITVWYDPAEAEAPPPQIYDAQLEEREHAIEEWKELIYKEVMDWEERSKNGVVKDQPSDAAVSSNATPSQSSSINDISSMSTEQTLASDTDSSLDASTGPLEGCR
Sequence of Mitogen-activated protein kinase 8 (Homo sapiens) (P45983 whole entry): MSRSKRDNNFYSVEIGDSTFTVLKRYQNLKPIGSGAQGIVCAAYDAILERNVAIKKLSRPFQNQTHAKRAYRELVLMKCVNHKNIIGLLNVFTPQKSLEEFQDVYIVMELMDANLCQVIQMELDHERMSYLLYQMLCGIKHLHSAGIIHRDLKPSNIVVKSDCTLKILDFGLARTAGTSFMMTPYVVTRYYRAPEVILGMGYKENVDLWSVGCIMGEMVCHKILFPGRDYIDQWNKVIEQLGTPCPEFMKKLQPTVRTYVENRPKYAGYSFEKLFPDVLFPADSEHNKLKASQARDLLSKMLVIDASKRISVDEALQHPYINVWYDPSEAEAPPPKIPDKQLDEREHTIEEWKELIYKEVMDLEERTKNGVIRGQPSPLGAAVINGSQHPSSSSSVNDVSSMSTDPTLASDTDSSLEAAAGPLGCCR

As for `COCn1c(-c2ccccc2)nc(-c2ccc(F)cc2)c1-c1ccnc2[nH]ccc12`, in assay [1], the Ratio IC50 came out at 0.18. In assay [2], inhibition was half-maximal at 451 nM (IC50). For the compound `CSc1ccc(-c2nc(-c3ccnc4[nH]c(-c5ccccc5)cc34)c(-c3ccc(F)cc3)[nH]2)cc1`, in assay [2], the IC50 was 39 nM.

For `COCn1c(-c2ccccc2)nc(-c2ccc(F)cc2)c1-c1ncnc2[nH]cnc12`, the Ratio IC50 in assay [1] came out at 0.01. The compound further returned an IC50 in assay [2] of 2990 nM. Consider `COc1ccc(-c2nc(-c3ccc(F)cc3)c(-c3ccnc4[nH]c(-c5ccccc5)cc34)[nH]2)cc1`, for which the Ratio IC50 in assay [1] turned out to be 0.67.

`Fc1ccc(-c2[nH]c(-c3ccccc3)nc2-c2ccnc3[nH]ccc23)cc1` displayed an IC50 in assay [2] of 108 nM. This lies in the sub-micromolar range.

Turning to `Oc1ccc(-c2nc(-c3ccc(F)cc3)c(-c3ccnc4[nH]c(-c5ccccc5)cc34)[nH]2)cc1`, the Activity worked out at 2.5% in assay [3]; 17% in assay [4]; 4.8% in assay [5]; 28% in [6]; 3.2% in assay [7]; 8.9% in assay [8]. In addition, the Activity in assay [9] stood at 7.7%. Moreover, the Ratio IC50 in assay [1] was 19.7. As to `Fc1ccc(-c2[nH]c(-c3ccccc3)nc2-c2ccncc2)cc1`, the Ratio IC50 in assay [1] came out at 0.33. As for `Fc1ccc(-c2nc(-c3ccccc3)[nH]c2-c2ccnc3[nH]c(Cc4ccccc4)cc23)cc1`, the Ratio IC50 in assay [1] was 0.07. Also, in assay [2], the half-maximal inhibitory concentration (IC50) is 345 nM. In assay [2], `COc1cc(-c2nc(-c3ccnc4[nH]c(-c5ccccc5)cc34)c(-c3ccc(F)cc3)[nH]2)cc(OC)c1OC` registered an IC50 of 290 nM.

`Fc1ccc(-c2[nH]c(-c3ccccc3)nc2-c2ccnc3[nH]c(-c4ccccc4)cc23)cc1` yielded a half-inhibitory concentration (IC50) in assay [2] of 16 nM. Compared with the last compound, the IC50 is about 18-fold lower.

With `Fc1ccc(-c2nc(-c3ccccc3)[nH]c2-c2ccnc3[nH]c(-c4ccccc4)cc23)cc1`, the Ratio IC50 in [1] is 2.38. `Fc1ccc(-c2[nH]c(-c3ccccc3)nc2-c2ccnc3[nH]c(C4CCCCC4)cc23)cc1` registered a half-inhibitory concentration (IC50) in assay [2] of 15 nM. For `Oc1ccc(-c2nc(-c3ccc(F)cc3)c(-c3ccncc3)[nH]2)cc1`, the inhibition entry in assay [10], in assay [11], in assay [12], in [13], in assay [14] and in assay [3] was “Active” throughout. Also, the inhibition entry in assay [4], in [5], in [7], in [8], in assay [9] and in assay [15] was “Active” throughout. `C[S+]([O-])c1ccc(-c2nc(-c3ccnc4[nH]c(-c5ccccc5)cc34)c(-c3ccc(F)cc3)[nH]2)cc1` (stereo not given) showed a half-maximal inhibitory concentration (IC50) in assay [2] of 8 nM. `COc1cc(-c2nc(-c3ccc(F)cc3)c(-c3ccnc4[nH]c(-c5ccccc5)cc34)[nH]2)cc(OC)c1OC`: the Ratio IC50 in assay [1] turned out to be 0.12. Same read-out and setting: as for `Fc1ccc(-c2nc(-c3ccccc3)[nH]c2-c2ccnc3[nH]c(C4CCCCC4)cc23)cc1`, the figure is 2.07. For the compound `Fc1ccc(-c2nc(-c3ccccc3)[nH]c2-c2ncnc3[nH]ccc23)cc1`, the Ratio IC50 in assay [1] was 0.03. This compound came in with a half-maximal inhibitory concentration (IC50) in assay [2] of 2600 nM. On to `Fc1ccc(-c2nc(-c3ccccc3)[nH]c2-c2ccnc3[nH]c4ccccc4c23)cc1`, for which the Ratio IC50 in [1] is 0.55. For `CS(=O)(=O)c1ccc(-c2nc(-c3ccc(F)cc3)c(-c3ccnc4[nH]c(-c5ccccc5)cc34)[nH]2)cc1`, in assay [1], the Ratio IC50 is 3.46. The compound also returned a concentration for half-maximal inhibition (IC50) in assay [2] of 11 nM. On to `Fc1ccc(-c2nc(-c3ccccc3)[nH]c2-c2ncnc3[nH]cnc23)cc1`, for which the Ratio IC50 in [1] was 0.1. In assay [2], this compound had an IC50 of 740 nM. Take `Fc1ccc(-c2nc(-c3ccccc3)[nH]c2-c2ccnc3[nH]ccc23)cc1`: the Ratio IC50 in assay [1] was 0.47. With `C[S+]([O-])c1ccc(-c2nc(-c3ccc(F)cc3)c(-c3ccnc4[nH]c(-c5ccccc5)cc34)[nH]2)cc1` (stereo not given), the Ratio IC50 in [1] was determined as 4.75. As to `CSc1ccc(-c2nc(-c3ccc(F)cc3)c(-c3ccnc4[nH]c(-c5ccccc5)cc34)[nH]2)cc1`, in assay [1], the Ratio IC50 is 0.97. In turn, `Oc1ccc(-c2nc(-c3ccnc4[nH]c(-c5ccccc5)cc34)c(-c3ccc(F)cc3)[nH]2)cc1` yielded an IC50 in assay [2] of 3 nM. With `Fc1ccc(-c2[nH]c(-c3ccccc3)nc2-c2ccnc3[nH]c4ccccc4c23)cc1`, in assay [2], the IC50 is 153 nM. As for `COc1ccc(-c2nc(-c3ccnc4[nH]c(-c5ccccc5)cc34)c(-c3ccc(F)cc3)[nH]2)cc1`, the IC50 in assay [2] worked out at 70 nM.
